The source made the active and inactive calls. The calls are words filed in the database; no cut-off is given here.
Legend:
GTPase KRas = GTPase KRas (Homo sapiens, UniProt P01116, G12V); test: Inhibition of GFP-tagged KRAS G12V mutant (unknown origin) expressed in MDCK cells cotransfected with mCherry-CAXX assessed as increase in KRAS G12V-plasma membrane dissociation incubated for 48 hrs by quantitative confocal microscopic method; type: cell-based
Outline: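 MDCK cells stably co-expressing mGFP-K-RasG12V and mCherry-CAAX (endomembrane marker) treated with a range of compound concentrations for 48h. Cells fixed in 4% paraformaldehyde, imaged by confocal microscopy. PM dissociation scored as the fraction of mCherry-CAAX co-localized with GFP-K-RasG12V (Manders coefficient). IC50 estimated from dose-response plots from three independent experiments.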

[1] = system: GTPase HRas (Homo sapiens), P01112 [G12V]; test: Inhibition of GFP-tagged HRAS G12V mutant (unknown origin) expressed in MDCK cells cotransfected with mCherry-CAXX assessed as effect on HRAS G12V-plasma membrane dissociation incubated for 48 hrs by quantitative confocal microscopic method; type: cell-based
Outline: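 MDCK cells stably co-expressing mGFP-RasG12V (K- or H-) and mCherry-CAAX endomembrane marker treated with a range of concentrations for 48 h, fixed in 4% paraformaldehyde, imaged by quantitative confocal microscopy. Fraction of mCherry-CAAX co-localized with GFP-Ras by Manders coefficient; IC50 for PM dissociation estimated from dose-response plots of three independent experiments.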

[2] = system: GTPase KRas (Homo sapiens), P01116 [G12V]; test: Inhibition of GFP-tagged KRAS G12V mutant (unknown origin) expressed in MDCK cells assessed as reduction in Akt phosphorylation level incubated for 48 hrs by Western blot analysis; type: cell-based
Outline: (§1)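 MDCK cells stably expressing GFP-tagged K-RasG12V or H-RasG12V treated 48 h; lysates immunoblotted with anti-ppERK or anti-pAkt (S473) antibodies, total ERK and Akt as loading controls. Quantified as means ± S.E.M. of three independent experiments versus DMSO-treated cells; one-way ANOVA.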

[3] = system: GTPase KRas (Homo sapiens), P01116 [G12V]; test: Inhibition of GFP-tagged KRAS G12V mutant (unknown origin) expressed in MDCK cells assessed as reduction in ERK phosphorylation level incubated for 48 hrs by Western blot analysis; type: cell-based; outline: as §1
[4] = system: GTPase HRas (Homo sapiens), P01112 [G12V]; test: Inhibition of GFP-tagged HRAS G12V mutant (unknown origin) expressed in MDCK cells assessed as reduction in Akt phosphorylation level incubated for 48 hrs by Western blot analysis; type: cell-based; outline: as §1
[5] = system: GTPase HRas (Homo sapiens), P01112 [G12V]; test: Inhibition of GFP-tagged HRAS G12V mutant (unknown origin) expressed in MDCK cells assessed as reduction in ERK phosphorylation level incubated for 48 hrs by Western blot analysis; type: cell-based; outline: as §1
[6] = target: GTPase KRas (Homo sapiens) (UniProt P01116); test: Inhibition of KRAS in human NCI-H358 cells assessed as MARCK phosphorylation level at 1 uM incubated for 48 hrs by Western blot analysis (reference value: 1.00 +/- 0.39); type: cell-based
[7] = target: GTPase KRas (Homo sapiens) (UniProt P01116); test: Inhibition of KRAS in human NCI-H358 cells assessed as MARCK phosphorylation level at 5 uM incubated for 48 hrs by Western blot analysis (reference value: 1.00 +/- 0.39); type: cell-based
[8] = target: GTPase KRas (Homo sapiens) (UniProt P01116); test: Inhibition of KRAS in human NCI-H358 cells assessed as MARCK phosphorylation level at 10 uM incubated for 48 hrs by Western blot analysis (reference value: 1.00 +/- 0.39); type: cell-based
[9] = target: GTPase KRas (Homo sapiens) (UniProt P01116); test: Inhibition of KRAS in human NCI-H358 cells assessed as MARCK phosphorylation level at 25 uM incubated for 48 hrs by Western blot analysis (reference value: 1.00 +/- 0.39); type: cell-based
[10] = system: GTPase KRas (Homo sapiens), P01116 [G12V]; test: Inhibition of GFP-tagged KRAS G12V mutant (unknown origin) expressed in MDCK cells assessed as MARCK phosphorylation level at 1 uM incubated for 48 hrs by Western blot analysis (reference value: 1.00 +/- 0.13); type: cell-based
[11] = system: GTPase KRas (Homo sapiens), P01116 [G12V]; test: Inhibition of GFP-tagged KRAS G12V mutant (unknown origin) expressed in MDCK cells assessed as MARCK phosphorylation level at 5 uM incubated for 48 hrs by Western blot analysis (reference value: 1.00 +/- 0.13); type: cell-based
[12] = system: GTPase KRas (Homo sapiens), P01116 [G12V]; test: Inhibition of GFP-tagged KRAS G12V mutant (unknown origin) expressed in MDCK cells assessed as MARCK phosphorylation level at 10 uM incubated for 48 hrs by Western blot analysis (reference value: 1.00 +/- 0.13); type: cell-based
[13] = system: GTPase KRas (Homo sapiens), P01116 [G12V]; test: Inhibition of GFP-tagged KRAS G12V mutant (unknown origin) expressed in MDCK cells assessed as MARCK phosphorylation level at 25 uM incubated for 48 hrs by Western blot analysis (reference value: 1.00 +/- 0.13); type: cell-based
[14] = system: GTPase KRas (Homo sapiens), P01116 [G12V,S181A]; test: Inhibition of GFP-tagged KRAS G12V/S181A mutant (unknown origin) expressed in MDCK cells cotransfected with mCherry-CAXX assessed as reduction in KRAS G12V-plasma membrane dissociation incubated for 48 hrs by quantitative confocal microscopic method; type: cell-based
[15] = target: GTPase KRas (Homo sapiens) (UniProt P01116); test: Inhibition of KRAS in human NCI-H358 cells assessed as increase in MARCK phosphorylation level incubated for 48 hrs by Western blot analysis
[16] = system: GTPase KRas (Homo sapiens), P01116 [G12V]; test: Inhibition of GFP-tagged KRAS G12V mutant (unknown origin) expressed in MDCK cells assessed as increase in MARCK phosphorylation level incubated for 48 hrs by Western blot analysis

Chain of GTPase HRas (Homo sapiens), P01112 [G12V] (P01112 whole entry G12V): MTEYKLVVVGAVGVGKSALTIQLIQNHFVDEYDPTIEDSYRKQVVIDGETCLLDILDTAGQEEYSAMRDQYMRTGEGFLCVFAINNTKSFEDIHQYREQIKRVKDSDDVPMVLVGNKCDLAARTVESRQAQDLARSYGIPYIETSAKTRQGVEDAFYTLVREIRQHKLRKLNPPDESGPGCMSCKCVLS
Chain of GTPase KRas (Homo sapiens) (P01116 whole entry, looked up): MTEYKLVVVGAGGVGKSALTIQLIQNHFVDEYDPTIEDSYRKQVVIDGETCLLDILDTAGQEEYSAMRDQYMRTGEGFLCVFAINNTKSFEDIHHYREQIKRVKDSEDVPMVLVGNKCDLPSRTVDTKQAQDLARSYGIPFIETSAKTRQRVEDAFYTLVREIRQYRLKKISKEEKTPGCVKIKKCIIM
Chain of GTPase KRas (Homo sapiens), P01116 [G12V] (P01116 whole entry G12V): as the sequence (P01116 whole entry, looked up) above, with G12V counted along it
Chain of GTPase KRas (P01116 whole entry G12V): as the sequence (P01116 whole entry, looked up) above, with G12V counted along it
Chain of GTPase KRas (Homo sapiens), P01116 [G12V,S181A] (P01116 1-164 with tags or gaps G12V,S181A): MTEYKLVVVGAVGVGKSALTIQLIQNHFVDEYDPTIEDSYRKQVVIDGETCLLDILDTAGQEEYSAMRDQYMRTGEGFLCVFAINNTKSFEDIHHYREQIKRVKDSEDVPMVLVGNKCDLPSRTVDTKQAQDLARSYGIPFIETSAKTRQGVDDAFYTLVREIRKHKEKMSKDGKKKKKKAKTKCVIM

COc1cc(/C=C/C(=O)c2ccc(N)cc2)cc(OC)c1OC
IC50 (GTPase KRas): 9.17 µM

COc1cc(/C=C/C(=O)c2ccc([N+](=O)[O-])cc2)cc(OC)c1OC
IC50 (GTPase KRas): 7.01 µM | inhibition [1]: inactive | inhibition [2]: Active | inhibition [3]: Active | inhibition [4]: inactive | inhibition [5]: inactive | fold change (FC) [6]: 1.89 | fold change (FC) [7]: 1.92 | fold change (FC) [8]: 2.57 | fold change (FC) [9]: 2.65 | fold change (FC) [10]: 1.31 | fold change (FC) [11]: 1.76 | fold change (FC) [12]: 2.85 | fold change (FC) [13]: 2.8 | inhibition [14]: inactive | inhibition [15]: Dose-dependent effect | inhibition [16]: Dose-dependent effect

COc1cc(/C=C/C(=O)c2ccc(N(C)C)cc2)cc(OC)c1OC
IC50 (GTPase KRas): 7.42 µM | inhibition [1]: inactive

COc1cc(C(=O)/C=C/c2ccc([N+](=O)[O-])cc2)cc(OC)c1OC
IC50 (GTPase KRas): 8.2 µM

COc1cc(C(=O)/C=C/c2c(F)cccc2F)cc(OC)c1OC
IC50 (GTPase KRas): 7.49 µM

COc1ccc(C(=O)/C=C/c2cc(OC)c(OC)c(OC)c2)cc1
IC50 (GTPase KRas): 8.29 µM

COc1cc(/C=C/C(=O)c2ccc(Br)cc2)cc(OC)c1OC
IC50 (GTPase KRas): 24.6 µM

COc1cc(/C=C/C(=O)c2ccccn2)cc(OC)c1OC
IC50 (GTPase KRas): 53 µM

COc1cc(/C=C/C(=O)c2ccc(F)cc2)cc(OC)c1OC
IC50 (GTPase KRas): 15.9 µM

COc1cc(/C=C/C(=O)c2c(F)cccc2F)cc(OC)c1OC
IC50 (GTPase KRas): 8.2 µM

From ChEMBL document CHEMBL4619740, “Chalcones bearing a 3,4,5-trimethoxyphenyl motif are capable of selectively inhibiting oncogenic K-Ras signaling” (Bioorg Med Chem Lett, 2020)
